SMILES strings stand for the structures. Bridge positions count the residues as written; N and C are the ends. Square brackets hold non-standard residues; d marks the D form. Peptide text beside a SMILES is read from it. Phe(4-Cl) = N[C@@H](Cc1ccc(Cl)cc1)C(=O)O; Phe(4-F) = N[C@@H](Cc1ccc(F)cc1)C(=O)O; dPhe(4-F) = N[C@H](Cc1ccc(F)cc1)C(=O)O; 2Nal = N[C@@H](Cc1ccc2ccccc2c1)C(=O)O; Bta = N[C@@H](Cc1csc2ccccc12)C(=O)O; 3Pal = N[C@@H](Cc1cccnc1)C(=O)O; Tle = CC(C)(C)[C@H](N)C(=O)O; Nle = CCCC[C@H](N)C(=O)O Bounds are passed on as bounds.

Test [1] addresses Somatostatin receptor type 4 (Homo sapiens, UniProt P31391). In words: The compound was tested for binding affinity against human Somatostatin receptor type 4. A digest of the protocol:
(§1)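 CHO-K1 cells stably transfected (calcium phosphate) with cloned human sst3 or sst4. Membranes made in ice-cold 50 mM Tris-HCl, resuspended in 10 mM Tris-HCl, then incubated 30 min at 37 °C with 0.05 nM [125I]Tyr11-SRIF in HEPES pH 7.4 with BSA, MgCl2 and protease inhibitors. Filtered on GF/C; nonspecific binding with 1.0 µM SRIF. Mean ± SEM, or one experiment.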

The target of test [2] is Somatostatin receptor type 5 (Homo sapiens, UniProt P35346). The test is described as follows: The compound was tested for binding affinity against human Somatostatin receptor type 5. A digest of the protocol: (§2)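 Membranes from CHO-K1 cells transfected with the cloned human receptor. Terminated by filtration on PEI-soaked GF/C filters. Nonspecific binding defined with 1.0 μM SRIF. Mean ± SEM; single values are from one experiment.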
Chain of Somatostatin receptor type 5 (P35346 whole entry): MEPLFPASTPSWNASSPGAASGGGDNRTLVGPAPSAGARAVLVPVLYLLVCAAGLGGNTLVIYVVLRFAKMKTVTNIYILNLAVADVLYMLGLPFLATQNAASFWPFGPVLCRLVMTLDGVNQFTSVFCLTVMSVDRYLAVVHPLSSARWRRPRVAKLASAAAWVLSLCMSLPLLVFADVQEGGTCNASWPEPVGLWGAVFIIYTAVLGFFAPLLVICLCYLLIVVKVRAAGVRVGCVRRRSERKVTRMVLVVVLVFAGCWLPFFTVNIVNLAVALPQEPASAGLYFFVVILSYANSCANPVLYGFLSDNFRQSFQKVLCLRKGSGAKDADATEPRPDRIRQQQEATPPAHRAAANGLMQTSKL

The target of test [3] is Somatostatin receptor type 2 (Homo sapiens, UniProt P30874). The test is described as follows: The compound was tested for binding affinity against human Somatostatin receptor type 2. A digest of the protocol: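 Membranes from CHO-K1 cells transfected with the cloned human sst2. Incubated 30 min at 37 °C with 0.05 nM [125I]MK-678 in HEPES pH 7.4 with BSA, MgCl2, Trasylol, bacitracin and PMSF. Filtration on PEI-soaked GF/C filters. Nonspecific binding defined with 1.0 μM SRIF. Mean ± SEM; single values are from one experiment.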
Chain of Somatostatin receptor type 2 (P30874 whole entry): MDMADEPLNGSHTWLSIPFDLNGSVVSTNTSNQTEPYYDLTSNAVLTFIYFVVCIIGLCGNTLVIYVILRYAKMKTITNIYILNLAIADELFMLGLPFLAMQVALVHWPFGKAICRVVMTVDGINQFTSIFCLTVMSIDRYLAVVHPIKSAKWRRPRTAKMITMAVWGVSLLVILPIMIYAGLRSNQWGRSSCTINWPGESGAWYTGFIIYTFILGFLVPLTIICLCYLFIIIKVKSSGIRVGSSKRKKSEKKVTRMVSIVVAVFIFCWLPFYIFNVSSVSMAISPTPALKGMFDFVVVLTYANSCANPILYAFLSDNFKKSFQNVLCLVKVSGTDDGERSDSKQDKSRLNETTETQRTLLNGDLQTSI

For test [4], the target named is Somatostatin receptor type 1 (Homo sapiens, UniProt P30872). The test is described as follows: The compound was tested for binding affinity against human Somatostatin receptor type 1. The method in brief:
as §2

For test [5], the target named is Somatostatin receptor type 3 (Homo sapiens, UniProt P32745). The test is described as follows: The compound was tested for binding affinity against human Somatostatin receptor type 3. A digest of the protocol:
as §1

Chain of Somatostatin receptor type 3 (P32745 whole entry): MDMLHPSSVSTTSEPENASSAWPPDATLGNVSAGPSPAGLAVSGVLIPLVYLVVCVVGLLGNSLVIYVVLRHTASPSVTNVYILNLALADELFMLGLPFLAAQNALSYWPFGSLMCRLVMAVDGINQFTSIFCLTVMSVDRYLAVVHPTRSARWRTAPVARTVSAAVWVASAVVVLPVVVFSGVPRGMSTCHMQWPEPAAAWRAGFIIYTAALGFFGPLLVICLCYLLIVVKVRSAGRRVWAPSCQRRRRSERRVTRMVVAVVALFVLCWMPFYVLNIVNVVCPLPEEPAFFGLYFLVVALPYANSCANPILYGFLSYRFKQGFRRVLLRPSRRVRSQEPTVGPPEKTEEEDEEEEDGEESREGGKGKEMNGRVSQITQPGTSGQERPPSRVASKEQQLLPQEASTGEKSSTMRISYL
Chain of Somatostatin receptor type 4 (P31391 whole entry): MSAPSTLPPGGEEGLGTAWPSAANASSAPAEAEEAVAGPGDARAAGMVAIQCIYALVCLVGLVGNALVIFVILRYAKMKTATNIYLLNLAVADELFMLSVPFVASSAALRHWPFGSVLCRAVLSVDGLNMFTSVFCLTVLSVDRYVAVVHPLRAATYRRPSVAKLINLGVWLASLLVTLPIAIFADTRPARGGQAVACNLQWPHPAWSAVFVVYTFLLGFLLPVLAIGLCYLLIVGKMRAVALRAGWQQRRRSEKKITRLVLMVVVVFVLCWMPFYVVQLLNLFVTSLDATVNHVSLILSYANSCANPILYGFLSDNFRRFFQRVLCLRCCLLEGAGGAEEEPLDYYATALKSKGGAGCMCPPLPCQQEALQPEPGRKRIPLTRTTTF
Chain of Somatostatin receptor type 1 (P30872 whole entry): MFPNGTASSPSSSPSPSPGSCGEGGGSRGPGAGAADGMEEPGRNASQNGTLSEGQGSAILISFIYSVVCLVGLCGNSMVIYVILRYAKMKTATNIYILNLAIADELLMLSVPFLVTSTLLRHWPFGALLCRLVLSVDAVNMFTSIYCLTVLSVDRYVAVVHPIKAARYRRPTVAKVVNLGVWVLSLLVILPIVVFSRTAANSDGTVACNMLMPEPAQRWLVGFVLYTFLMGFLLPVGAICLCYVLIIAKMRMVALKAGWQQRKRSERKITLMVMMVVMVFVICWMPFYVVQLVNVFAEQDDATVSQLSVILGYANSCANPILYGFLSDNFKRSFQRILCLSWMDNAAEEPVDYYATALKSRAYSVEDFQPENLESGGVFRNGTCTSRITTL

In general, Ki refers to the dissociation constant of the complex between target and ligand, obtained from inhibition or displacement. Low readings indicate tighter binding, high ones weaker binding. Turning to `CC(C)[C@@H]1NC(=O)[C@H](CCCCN)NC(=O)[C@@H](Cc2c[nH]c3ccccc23)NC(=O)[C@H](Cc2cccnc2)NC(=O)[C@H](NC(=O)[C@@H](N)Cc2ccc3ccccc3c2)CSSC[C@@H](C(=O)N[C@@H](Cc2ccc(F)cc2)C(N)=O)NC1=O`, the Ki is greater than 1 µM in test [1]; 0.376 µM in test [2]; 0.069 µM in test [3]; 1.06 µM in test [4]; 0.166 µM in test [5].
For `CC(C)[C@@H]1NC(=O)[C@H](CCCCN)NC(=O)[C@@H](Cc2c[nH]c3ccccc23)NC(=O)[C@H](Cc2cccnc2)NC(=O)[C@H](NC(=O)[C@@H](N)Cc2ccc3ccccc3c2)CSSC[C@@H](C(=O)N[C@H](C(N)=O)C(c2ccccc2)c2ccccc2)NC1=O` the same measures were greater than 1 µM, 0.725 µM, 0.037 µM, greater than 1 µM and 1.6 µM.
The matching figures for `C[C@@H]1NC(=O)[C@H](CCCCN)NC(=O)[C@@H](Cc2c[nH]c3ccccc23)NC(=O)[C@H](Cc2cccnc2)NC(=O)[C@H](NC(=O)[C@@H](N)Cc2ccc3ccccc3c2)CSSC[C@@H](C(=O)N[C@@H](Cc2ccc3ccccc3c2)C(N)=O)NC1=O`: greater than 1 µM, 1.86 µM, 0.203 µM, 1.2 µM and 0.379 µM.
Regarding `CC(C)[C@@H]1NC(=O)[C@H](CCCCN)NC(=O)[C@@H](Cc2c[nH]c3ccccc23)NC(=O)[C@H](Cc2cccnc2)NC(=O)[C@H](NC(=O)[C@@H](N)Cc2ccc(F)cc2)CSSC[C@@H](C(=O)N[C@@H](Cc2ccc3ccccc3c2)C(N)=O)NC1=O`, the inhibitory constant (Ki) in test [1] is greater than 1 µM; in test [2] it was 0.287 µM; in test [3] it was 0.035 µM; in test [4], 0.484 µM; in test [5], 0.271 µM.
The matching figures for `CC(C)[C@@H]1NC(=O)[C@H](CCCCN)NC(=O)[C@@H](Cc2c[nH]c3ccccc23)NC(=O)[C@H](Cc2cccnc2)NC(=O)[C@H](NC(=O)[C@@H](N)Cc2ccc(Cl)cc2)CSSC[C@@H](C(=O)N[C@@H](Cc2ccc3ccccc3c2)C(N)=O)NC1=O`: 1.59 µM, 0.24 µM, 0.025 µM, greater than 1 µM and 0.085 µM.
The matching figures for `CC(C)[C@@H]1NC(=O)[C@H](CCCCN)NC(=O)[C@@H](Cc2c[nH]c3ccccc23)NC(=O)[C@H](Cc2ccc(O)cc2)NC(=O)[C@H](NC(=O)[C@@H]2Cc3ccccc3CN2)CSSC[C@@H](C(=O)N2Cc3ccccc3C[C@H]2C(N)=O)NC1=O`: greater than 1 µM, greater than 1 µM, 0.345 µM, 1.03 µM and 0.802 µM.
For `CC(C)(C)[C@@H]1NC(=O)[C@H](CCCCN)NC(=O)[C@@H](Cc2c[nH]c3ccccc23)NC(=O)[C@H](Cc2cccnc2)NC(=O)[C@H](NC(=O)[C@@H](N)Cc2c[nH]c3ccccc23)CSSC[C@@H](C(=O)N[C@@H](Cc2ccc3ccccc3c2)C(N)=O)NC1=O` (H-W[dC][3Pal][dW]K[Tle]C[2Nal]-NH2; disulfide 2-7) the same measures were greater than 1 µM, 2.25 µM, 0.084 µM, greater than 1 µM and 0.21 µM.
Take `CC[C@H](C)[C@@H]1NC(=O)[C@H](CCCCN)NC(=O)[C@@H](Cc2c[nH]c3ccccc23)NC(=O)[C@H](Cc2cccnc2)NC(=O)[C@H](NC(=O)[C@@H](N)Cc2ccc3ccccc3c2)CSSC[C@@H](C(=O)N[C@@H](Cc2ccc3ccccc3c2)C(N)=O)NC1=O` (H-[2Nal][dC][3Pal][dW]KIC[2Nal]-NH2; disulfide 2-7): the Ki in test [1] is 1.04 µM; in test [2], 0.847 µM; in test [3] it was greater than 1 µM; in test [4] it was 0.172 µM; in test [5] it was 0.152 µM.
The matching figures for `CCCC[C@@H]1NC(=O)[C@H](CCCCN)NC(=O)[C@@H](Cc2c[nH]c3ccccc23)NC(=O)[C@H](Cc2cccnc2)NC(=O)[C@H](NC(=O)[C@@H](N)Cc2ccc3ccccc3c2)CSSC[C@@H](C(=O)N[C@@H](Cc2ccc3ccccc3c2)C(N)=O)NC1=O` (H-[2Nal][dC][3Pal][dW]K[Nle]C[2Nal]-NH2; disulfide 2-7): 0.672 µM, 0.814 µM, 0.076 µM, 0.845 µM and 0.126 µM.
For `CC(C)(C)[C@@H]1NC(=O)[C@H](CCCCN)NC(=O)[C@@H](Cc2c[nH]c3ccccc23)NC(=O)[C@H](Cc2cccnc2)NC(=O)[C@H](NC(=O)[C@@H](N)Cc2ccc3ccccc3c2)CSSC[C@@H](C(=O)N[C@@H](Cc2ccc3ccccc3c2)C(N)=O)NC1=O` (H-[2Nal][dC][3Pal][dW]K[Tle]C[2Nal]-NH2; disulfide 2-7) the same measures were 0.145 µM, 0.631 µM, 0.035 µM, greater than 1 µM and 0.371 µM.
The matching figures for `CC(C)[C@@H]1NC(=O)[C@H](CCCCN)NC(=O)[C@@H](Cc2c[nH]c3ccccc23)NC(=O)[C@H](Cc2csc3ccccc23)NC(=O)[C@H](NC(=O)[C@@H](N)Cc2ccc3ccccc3c2)CSSC[C@@H](C(=O)N[C@@H](Cc2ccc3ccccc3c2)C(N)=O)NC1=O` (H-[2Nal][dC][Bta][dW]KVC[2Nal]-NH2; disulfide 2-7): greater than 1 µM, 1.4 µM, 0.418 µM, greater than 1 µM and 0.709 µM.
With `CC(C)(C)[C@@H]1NC(=O)[C@H](CCCCN)NC(=O)[C@@H](Cc2c[nH]c3ccccc23)NC(=O)[C@H](Cc2cccnc2)NC(=O)[C@H](NC(=O)[C@@H](N)Cc2ccc(Cl)cc2)CSSC[C@@H](C(=O)N[C@@H](Cc2ccc3ccccc3c2)C(N)=O)NC1=O` (H-[Phe(4-Cl)][dC][3Pal][dW]K[Tle]C[2Nal]-NH2; disulfide 2-7), the inhibition constant (Ki) was 0.895 µM in test [1]; 0.52 µM in test [2]; 0.012 µM in test [3]; greater than 1 µM in test [4]; 0.1 µM in test [5].
Take `CC(C)(C)[C@@H]1NC(=O)[C@H](CCCCN)NC(=O)[C@@H](Cc2c[nH]c3ccccc23)NC(=O)[C@H](Cc2cccnc2)NC(=O)[C@H](NC(=O)[C@@H](N)Cc2ccc(F)cc2)CSSC[C@@H](C(=O)N[C@@H](Cc2ccc3ccccc3c2)C(N)=O)NC1=O` (H-[Phe(4-F)][dC][3Pal][dW]K[Tle]C[2Nal]-NH2; disulfide 2-7): the inhibition constant Ki in test [1] is greater than 1 µM; in test [2], 0.535 µM; in test [3], 0.026 µM; in test [4], greater than 1 µM; in test [5], 0.231 µM.
Consider `CC(C)(C)[C@@H]1NC(=O)[C@H](CCCCN)NC(=O)[C@@H](Cc2c[nH]c3ccccc23)NC(=O)[C@H](Cc2cccnc2)NC(=O)[C@H](NC(=O)[C@H](N)Cc2ccc(F)cc2)CSSC[C@@H](C(=O)N[C@@H](Cc2ccc3ccccc3c2)C(N)=O)NC1=O` (H-[dPhe(4-F)][dC][3Pal][dW]K[Tle]C[2Nal]-NH2; disulfide 2-7), for which the Ki is 0.888 µM in test [1]; 0.26 µM in test [2]; 0.132 µM in test [3]; greater than 1 µM in test [4]; 0.555 µM in test [5].
The matching figures for `C[C@@H](O)[C@@H]1NC(=O)[C@H](CCCCN)NC(=O)[C@@H](Cc2c[nH]c3ccccc23)NC(=O)[C@@H](Cc2ccccn2)NC(=O)C(NC(=O)[C@@H](N)Cc2ccc(Cl)cc2)CSSCC(C(=O)N[C@@H](Cc2ccc3ccccc3c2)C(N)=O)NC1=O` (stereo in doubt): greater than 1 µM, 0.07 µM, 0.014 µM, 1.03 µM and 0.053 µM.
For `CC(C)[C@H]1NC(=O)[C@H](CCCCN)NC(=O)[C@@H](Cc2c[nH]c3ccccc23)NC(=O)[C@H](Cc2c[nH]cn2)NC(=O)C(NC(=O)[C@@H](N)Cc2ccccc2F)CSSCC(C(=O)N[C@@H](Cc2ccccc2F)C(N)=O)NC1=O` (stereo in doubt) the same measures were greater than 1 µM, 0.972 µM, 0.176 µM, 0.037 µM and 0.382 µM.
The matching figures for `CC(C)[C@@H]1NC(=O)[C@H](CCCCN)NC(=O)[C@@H](Cc2c[nH]c3ccccc23)NC(=O)[C@H](Cc2ccc(O)c(I)c2)NC(=O)C(NC(=O)[C@@H](N)Cc2ccc3ccccc3c2)CSSCC(C(=O)N[C@@H](Cc2ccc3ccccc3c2)C(N)=O)NC1=O` (stereo in doubt): greater than 1 µM, 0.468 µM, 0.194 µM, greater than 1 µM and 0.482 µM.
Take `CC(C)[C@H]1NC(=O)[C@H](CCCCN)NC(=O)[C@@H](Cc2c[nH]c3ccccc23)NC(=O)[C@H](Cc2c[nH]cn2)NC(=O)C(NC(=O)[C@@H](N)Cc2c(F)c(F)c(F)c(F)c2F)CSSCC(C(=O)N[C@@H](Cc2c(F)c(F)c(F)c(F)c2F)C(N)=O)NC1=O` (stereo in doubt): the inhibition constant (Ki) is greater than 1 µM in test [1]; 0.926 µM in test [2]; 0.637 µM in test [3]; 0.069 µM in test [4]; 0.124 µM in test [5].

The values are drawn from ChEMBL document CHEMBL1132220 (J Med Chem, 1999).
